# Results taken from ChEMBL document CHEMBL5131470, “Structure-activity and structure-property relationship studies of spirocyclic chromanes with antimalarial activity” (Bioorg Med Chem, 2022).
# Columns and labels:
# Plasmodium falciparum [1] = assay: Antimalarial activity against chloroquine-resistant Plasmodium falciparum Dd2 assessed as inhibition of parasite growth incubated for 72 hrs by SYBR green I-based DNA quantification assay; assay type: functional, organism-based; details: Dd2, 72 h
# [2] = Cytotoxicity against human HepG2 cells assessed as reduction in cell viability incubated for 48 hrs by MTS assay; assay type: toxicity, cell-based
# Summary of the method: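 HepG2 human hepatoma cells were seeded at 2,500 cells/well in 384-well plates and incubated 24 h. Serial compound dilutions (0–40 μM range) were added, then cells were incubated a further 48 h.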
# [3] = Selectivity index, ratio of EC50 for cytotoxicity against human HepG2 cells to EC50 for antimalarial activity against chloroquine-resistant Plasmodium falciparum Dd2; assay type: toxicity, cell-based; details: read-out: Ratio EC50
# Summary of the method: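 Human HepG2 hepatoma cells were seeded at 2,500 cells/well and grown 24 h. Serial dilutions of compound (0–40 μM) were then added for another 48 h. […] SI = EC50(HepG2)/EC50(Dd2).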
# Plasmodium falciparum [4] = assay: Antiplasmodial activity against chloroquine-sensitive Plasmodium falciparum D6 assessed as inhibition of parasite growth incubated for 48 hrs by time zero-[3H]hypoxanthine incorporation assay; assay type: functional, organism-based
# Plasmodium falciparum [5] = assay: Antiplasmodial activity against artemisinin-resistant Plasmodium falciparum ARC08-022 assessed as inhibition of parasite growth incubated for 48 hrs by time zero-[3H]hypoxanthine incorporation assay; assay type: functional, organism-based
# Plasmodium falciparum [6] = assay: Selectivity for antiplasmodial activity for chloroquine-resistant Plasmodium falciparum Dd2 over antiplasmodial activity against chloroquine-sensitive Plasmodium falciparum D6; assay type: functional
# Plasmodium falciparum [7] = assay: Selectivity for antiplasmodial activity for chloroquine-resistant Plasmodium falciparum Dd2 over antiplasmodial activity against artemisinin-resistant Plasmodium falciparum ARC08-022; assay type: functional
# Plasmodium falciparum [8] = assay: Selectivity for antiplasmodial activity for chloroquine-sensitive Plasmodium falciparum 3D7 over antiplasmodial activity against chloroquine-sensitive Plasmodium falciparum D6; assay type: functional
# Plasmodium falciparum [9] = assay: Selectivity for antiplasmodial activity for chloroquine-sensitive Plasmodium falciparum 3D7 over antiplasmodial activity against artemisinin-resistant Plasmodium falciparum ARC08-022; assay type: functional
# [10] = Octanol-water distribution coefficient, logD of the compound at pH 3 by HPLC-based analysis; assay type: physicochemical
# [11] = Octanol-water distribution coefficient, logD of the compound at pH 7.4 by HPLC-based analysis; assay type: physicochemical
# [12] = Aqueous solubility of the compound at pH 2 by HPLC analysis; assay type: physicochemical; details: aqueous solution
# Summary of the method: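 Aqueous solubility was measured at pH 2.0 with an in-house HPLC assay. Values are reported as bins: ≤10 μM, 10–20 μM, 20–40 μM, 40–80 μM and ≥80 μM.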
# [13] = Aqueous solubility of the compound at pH 6.5; details: aqueous solution
Compound,EC50 (Plasmodium falciparum [1]),EC50 at 48 h [2],selectivity ratio [3],EC50 (Plasmodium falciparum [4]),EC50 (Plasmodium falciparum [5]),Selectivity ratio (Plasmodium falciparum [6]),Selectivity ratio (Plasmodium falciparum [7]),Selectivity ratio (Plasmodium falciparum [8]),Selectivity ratio (Plasmodium falciparum [9]),logD [10],logD [11],solubility [12],solubility [13]
OC(CN1CCC2(CC1)CC(O)c1ccc3ccccc3c1O2)c1ccc(F)c(F)c1 (configuration not stated),320 nM,> 20000 nM,> 53.3,1480 nM,1810 nM,3,3,3,3,,,,
OC1CC2(CCN(CCC3CCCCC3)CC2)Oc2c1ccc1ccccc21 (configuration not stated),500 nM,14000 nM,35.1,500 nM,630 nM,,,,,2.97,3.54,40 µM,20 µM
OC(CN1CCC2(CCc3ccc4ccccc4c3O2)CC1)c1ccc(F)c(F)c1 (configuration not stated),530 nM,> 20000 nM,> 10.4,310 nM,970 nM,,,,,3.05,4,40 µM,≤ 10 µM
